Test results taken from ChEMBL document CHEMBL1157617, “A new class of naphthalimide-based antitumor agents that inhibit topoisomerase II and induce lysosomal membrane permeabilization and apoptosis” (J Med Chem, 2010).
Activity calls are given as the source filed them. No cut-off for these calls is given here.

How the values were obtained:
[1] = system: Nucleic Acid; assay: Induction of conformational changes in Escherichia coli pBR322 DNA assessed as DNA relaxation at 100 uM after 2 hrs by gel electrophoresis; assay type: nucleic-acid assay
Summary of the method: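 pBR322 plasmid (200 ng) was incubated with compound at 100 μM in Tris-HCl pH 7.4 for 2 h at 37 °C. Samples ran on 1% agarose and were stained with ethidium bromide; supercoiled versus relaxed forms were judged from gel migration.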

[2] = biological target: DNA topoisomerase 2-alpha (Homo sapiens) (UniProt P11388); assay: Inhibition of DNA topoisomerase 2-mediated kDNA decatenation at 100 uM
Sequence of DNA topoisomerase 2-alpha (Homo sapiens) (P11388 whole entry): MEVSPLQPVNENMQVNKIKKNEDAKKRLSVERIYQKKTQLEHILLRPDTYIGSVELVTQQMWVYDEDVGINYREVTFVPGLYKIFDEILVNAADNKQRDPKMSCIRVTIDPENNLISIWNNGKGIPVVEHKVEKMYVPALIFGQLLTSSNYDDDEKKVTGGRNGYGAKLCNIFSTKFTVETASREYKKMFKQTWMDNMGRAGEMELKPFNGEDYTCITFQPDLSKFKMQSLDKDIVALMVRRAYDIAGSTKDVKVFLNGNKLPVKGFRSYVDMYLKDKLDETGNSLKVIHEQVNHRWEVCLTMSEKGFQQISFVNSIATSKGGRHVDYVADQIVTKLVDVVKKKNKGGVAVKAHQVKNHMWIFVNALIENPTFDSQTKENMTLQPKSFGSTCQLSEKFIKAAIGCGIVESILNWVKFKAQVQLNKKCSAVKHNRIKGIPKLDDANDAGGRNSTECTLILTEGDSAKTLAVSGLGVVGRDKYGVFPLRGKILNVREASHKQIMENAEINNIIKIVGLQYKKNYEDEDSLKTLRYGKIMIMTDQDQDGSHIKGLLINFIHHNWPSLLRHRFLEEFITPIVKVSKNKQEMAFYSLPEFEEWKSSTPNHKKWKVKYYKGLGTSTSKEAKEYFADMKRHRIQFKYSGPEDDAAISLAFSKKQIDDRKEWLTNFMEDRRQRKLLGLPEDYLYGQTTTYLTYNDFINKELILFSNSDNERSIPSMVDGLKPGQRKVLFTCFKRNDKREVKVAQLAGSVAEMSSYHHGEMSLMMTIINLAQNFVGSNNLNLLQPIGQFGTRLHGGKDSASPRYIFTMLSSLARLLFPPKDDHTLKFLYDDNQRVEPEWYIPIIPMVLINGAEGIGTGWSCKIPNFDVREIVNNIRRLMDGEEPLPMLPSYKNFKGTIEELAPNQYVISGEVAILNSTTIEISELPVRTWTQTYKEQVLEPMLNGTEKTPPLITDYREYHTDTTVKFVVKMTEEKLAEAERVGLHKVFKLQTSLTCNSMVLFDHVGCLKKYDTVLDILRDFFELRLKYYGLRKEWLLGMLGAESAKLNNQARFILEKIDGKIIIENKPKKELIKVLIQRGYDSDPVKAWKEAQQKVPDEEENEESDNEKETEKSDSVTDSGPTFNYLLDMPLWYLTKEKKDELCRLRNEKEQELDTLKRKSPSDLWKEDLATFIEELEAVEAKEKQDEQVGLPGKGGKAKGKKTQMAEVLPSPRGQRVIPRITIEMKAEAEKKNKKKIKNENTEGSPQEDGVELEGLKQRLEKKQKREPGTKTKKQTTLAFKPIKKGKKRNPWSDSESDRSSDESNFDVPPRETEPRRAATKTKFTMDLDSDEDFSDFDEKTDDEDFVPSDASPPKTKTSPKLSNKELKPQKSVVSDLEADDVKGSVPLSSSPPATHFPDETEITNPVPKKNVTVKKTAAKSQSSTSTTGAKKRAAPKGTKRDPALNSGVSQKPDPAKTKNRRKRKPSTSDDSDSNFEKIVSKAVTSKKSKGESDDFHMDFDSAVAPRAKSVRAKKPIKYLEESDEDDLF
Summary of the method: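 Cell-free topo II decatenation: 0.2 μg kDNA was incubated with HeLa-cell topo II extract and compound at 100 μM. The cleavage buffer contained 50 mM Tris-HCl pH 8.0, 120 mM KCl, 10 mM MgCl2, 1 mM ATP and 0.5 mM DTT. Reactions ran 15 min at 37 °C and were stopped with SDS. Products were resolved on 1% agarose and stained with ethidium bromide.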

[3] = system: HL-60; assay: Cytotoxicity against human HL60 cells after 72 hrs by MTT assay; assay type: functional, cell-based; conditions: HL-60, 24 h, in the assay text read “after 24 hrs” for “after 72 hrs”
Summary of the method: (§1)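 MTT viability assay on HeLa, HL-60, MCF-7, MKN45 and LS174 cells. MTT (500 μg/mL) was added for 4 h at 37 °C and formazan dissolved in DMSO; A570 was read. IC50 came from linear regression; experiments were done in triplicate.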

[4] = system: MCF7; assay: Cytotoxicity against human MCF7 cells after 72 hrs by MTT assay; assay type: functional, cell-based; conditions: MCF7, 24 h, in the assay text read “after 24 hrs” for “after 72 hrs”; summary of the method: as §1
[5] = system: HeLa; assay: Cytotoxicity against human HeLa cells after 24 hrs by MTT assay
[6] = system: MKN-45; assay: Cytotoxicity against human MKN45 cells after 24 hrs by MTT assay; conditions: MKN-45, 24 h
[7] = Cytotoxicity against human LS 174T cells after 24 hrs by MTT assay; conditions: LS174T
[8] = system: HeLa; assay: Induction of lysosomal membrane permeabilization in human HeLa cells assessed as acridine orange red fluorescence at 6 uM after 24 hrs by flow cytometry; assay type: functional
Summary of the method: (§2)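 Each compound was tested at three concentrations on HeLa cells for 24 h. Adherent and floating cells were pooled and stained with 20 μg/mL acridine orange for 2 min at room temperature. Lysosomal rupture was scored by flow cytometry as percentage of cells with AO red fluorescence.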

[9] = system: Calf thymus DNA; assay: Binding affinity to calf thymus DNA assessed as circular dichroism by CD spectroscopy; assay type: nucleic-acid assay; conditions: Bos taurus
Summary of the method: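 CT DNA (100 μM) with drug (20 μM) in 20 mM Tris-HCl pH 7.4. DNA concentration set by UV absorbance, A260/A280 above 1.8. CD spectrum recorded 200-400 nm in a 1 cm cell after shaking, thermal equilibration and buffer subtraction. Analysed over 230-300 nm.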

[10] = system: HeLa; assay: Induction of lysosomal membrane permeabilization in human HeLa cells assessed as acridine orange red fluorescence at 2 uM after 24 hrs by flow cytometry; assay type: functional; summary of the method: as §2
[11] = system: HeLa; assay: Induction of lysosomal membrane permeabilization in human HeLa cells assessed as acridine orange red fluorescence at 4 uM after 24 hrs by flow cytometry; assay type: functional; summary of the method: as §2
[12] = system: HeLa; assay: Induction of cytochrome c release into cytosol in human HeLa cells at IC50 concentration after 24 hrs by FITC/Hoechst soluble immunocytochemical staining; assay type: functional, cell-based
Summary of the method: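 HeLa cells were treated 24 h at compound-specific concentrations, then fixed in 10% formaldehyde, permeabilized in 90% methanol and blocked with milk. Staining was rabbit anti-cytochrome c (1:500) then FITC goat anti-rabbit IgG (1:100), 1 h each at room temperature, with 2 μg/mL Hoechst 33258 as counterstain. Cytosolic green signal was imaged by confocal microscopy.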

[13] = system: HeLa; assay: Induction of apoptosis in human HeLa cells assessed as viable cells at IC50 concentration after 24 hrs using annexin V/propidium iodide staining by flow cytometry; assay type: functional
Summary of the method: (§3)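 HeLa cells, seeded at 1 × 10^6 per well, were treated for 24 h at a fixed concentration set per compound. Cells were washed in cold PBS and resuspended in binding buffer. Staining was annexin V-FITC at 4 °C in the dark for 15 min, then PI for 5 min. Quadrants were read by flow cytometry: live, early apoptotic, late apoptotic, damaged. Run three times.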

[14] = system: HeLa; assay: Induction of apoptosis in human HeLa cells assessed as damaged cells at IC50 concentration after 24 hrs using annexin V/propidium iodide staining by flow cytometry; assay type: functional; summary of the method: as §3
[15] = system: HeLa; assay: Induction of apoptosis in human HeLa cells assessed as late apoptotic cells at IC50 concentration after 24 hrs using annexin V/propidium iodide staining by flow cytometry; assay type: functional; summary of the method: as §3
[16] = system: HeLa; assay: Induction of lysosomal membrane permeabilization in human HeLa cells assessed as acridine orange red fluorescence at 5 uM after 24 hrs by flow cytometry; assay type: functional; summary of the method: as §2
[17] = system: HeLa; assay: Induction of lysosomal membrane permeabilization in human HeLa cells assessed as acridine orange red fluorescence at 8 uM after 24 hrs by flow cytometry; assay type: functional; summary of the method: as §2
[18] = system: HeLa; assay: Induction of lysosomal membrane permeabilization in human HeLa cells assessed as acridine orange red fluorescence at 11 uM after 24 hrs by flow cytometry; assay type: functional; summary of the method: as §2
[19] = system: MCF7; assay: Cytotoxicity against human MCF7 cells after 24 hrs by MTT assay; conditions: MCF7, 24 h
[20] = system: HeLa; assay: Induction of lysosomal membrane permeabilization in human HeLa cells assessed as acridine orange red fluorescence at 1 uM after 24 hrs by flow cytometry; assay type: functional; summary of the method: as §2
[21] = system: HeLa; assay: Induction of lysosomal membrane permeabilization in human HeLa cells assessed as acridine orange red fluorescence at 3 uM after 24 hrs by flow cytometry; assay type: functional; summary of the method: as §2
[22] = system: HeLa; assay: Induction of apoptosis in human HeLa cells assessed as early apoptotic cells at IC50 concentration after 24 hrs using annexin V/propidium iodide staining by flow cytometry; assay type: functional; summary of the method: as §3
[23] = system: Calf thymus DNA; assay: Binding affinity to calf thymus DNA by fluorescent spectra analysis; assay type: nucleic-acid assay; conditions: Bos taurus
Summary of the method: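 Compounds at 10, 20, 30 and 50 μM in 20 mM Tris-HCl pH 7.4, with or without 100 μM CT DNA (no-DNA samples as control). Incubated 1 day in the dark at 25 °C. Fluorescence wavelength and intensity read at 25 °C. Scatchard binding constant calculated.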

[24] = system: HeLa; assay: Induction of lysosomal membrane permeabilization in human HeLa cells assessed as acridine orange red fluorescence at 10 uM after 24 hrs by flow cytometry; assay type: functional; summary of the method: as §2
[25] = system: HeLa; assay: Induction of lysosomal membrane permeabilization in human HeLa cells assessed as acridine orange red fluorescence at 15 uM after 24 hrs by flow cytometry; assay type: functional; summary of the method: as §2
[26] = in the assay text read “late apoptotic cells” for “damaged cells”

SMILES | Activity [1] | Activity [2] | IC50 [3] [µM] | IC50 [4] [µM] | IC50 [5] [µM] | IC50 [6] [µM] | IC50 [7] [µM] | Activity [8] [%] | Activity [9] | Activity [10] [%] | Activity [11] [%] | Activity [12] | Activity [14, 26] [%] | Activity [22] [%] | other results
COc1cccc2c1C(=O)c1c(O)c3c(c(O)c1C2=O)C[C@@](O)(C(=O)CO)C[C@@H]3O[C@H]1C[C@H](N)[C@H](O)[C@H](C)O1 | Active | Active | – | – | – | – | – | – | – | – | – | – | – | – | –
CNc1ccc2c3c(cccc13)C(=O)N(CCCN(C)C)C2=O | – | – | 21.6 | 9.66 | 23.4 | > 50 | 31.5 | – | – | – | – | – | – | – | –
CCCCCCCCCCCCNc1ccc2c3c(cccc13)C(=O)N(CCCNCCN(C)C)C2=O | inactive | Active | 4.04 | 2.56 | 4.71 | 15.5 | 9.43 | 44.64 | inactive | 85.49 | 82.37 | Active | 98.89 | – | Activity [13]: 1.05%; Activity [15]: 98.89%
CCCCCCCCCCCCN1C(=O)c2cccc3c(NCCN(C)C)ccc(c23)C1=O | – | – | 5.32 | 3.57 | 9.13 | 9.03 | 12.8 | – | – | – | – | – | – | – | –
CCCCCCCCNc1ccc2c3c(cccc13)C(=O)N(CCCN1CCN(C)CC1)C2=O | inactive | Active | 5.7 | – | 8.1 | 22.2 | 18.4 | – | inactive | – | – | Active | – | – | Activity [16]: 89.48%; Activity [17]: 91.86%; Activity [18]: 83.18%; Activity [13]: 3.28%; Activity [14]: 96.66%; Activity [15]: 96.7%; IC50 [19]: 5.72 µM
CCCCCCCCCCCCN1C(=O)c2cccc3c(NCCCCCCCC)ccc(c23)C1=O | – | – | > 50 | > 50 | 46.4 | > 50 | > 50 | – | – | – | – | – | – | – | –
CCCCCCCCNc1ccc2c3c(cccc13)C(=O)N(CCCN(C)C)C2=O | – | – | 5.53 | 5.15 | 8.52 | 17.6 | 5.87 | – | – | – | – | – | – | – | –
CCCCCCCCCCCCNc1ccc2c3c(cccc13)C(=O)N(CCCN1CCN(C)CC1)C2=O | inactive | Active | 2.98 | 2.48 | 2.89 | 8.43 | 7.43 | – | inactive | – | – | Active | 14.96 | 84.84 | Activity [16]: 59.82%; Activity [20]: 96.01%; Activity [21]: 95.2%
CCCCCCCCN1C(=O)c2cccc3c(NCCNCCN(C)C)ccc(c23)C1=O | inactive | Active | 5.13 | 3.76 | 4.5 | 9.28 | 9.27 | 85.74 | inactive | 92.29 | 90.98 | Active | 9.82 | 90.07 | Activity [23]: inactive
CCCCCCCCNc1ccc2c3c(cccc13)C(=O)N(CCCNCCN(C)C)C2=O | inactive | Active | 2.67 | 2.41 | 4.06 | 14.8 | 9.16 | 32.89 | inactive | 83.13 | 84.5 | Active | – | 74.25 | Activity [13]: 25.7%
CN(C)CCN1C(=O)c2cccc3cc(N)cc(c23)C1=O [AMONAFIDE] | – | Active | – | – | 10.7 | > 50 | 20.3 | – | – | – | – | – | – | – | Kb [23]: 14300 M⁻¹; Activity [16]: 112%; Activity [24]: 10%; Activity [25]: 77.27%
CCCCCCCCCCCCN1C(=O)c2cccc3c(NCCN4CCN(C)CC4)ccc(c23)C1=O | inactive | Active | 7.05 | 2.79 | 5.45 | 9.28 | 12.7 | 92.83 | inactive | 97.39 | 95.81 | Active | 12.75 | 86.98 | –
